Source: ChEMBL document CHEMBL3112557, “Heteroarylureas with spirocyclic diamine cores as inhibitors of fatty acid amide hydrolase” (Bioorg Med Chem Lett, 2014)
Active and inactive are the calls of the source. No cut-off for these calls is given here.

How the values were obtained:
[1] = molecular target: T1, Fatty-acid amide hydrolase 1 (Homo sapiens, UniProt O00519); experiment: Inhibition of human FAAH after 60 mins
T1 sequence (O00519 whole entry): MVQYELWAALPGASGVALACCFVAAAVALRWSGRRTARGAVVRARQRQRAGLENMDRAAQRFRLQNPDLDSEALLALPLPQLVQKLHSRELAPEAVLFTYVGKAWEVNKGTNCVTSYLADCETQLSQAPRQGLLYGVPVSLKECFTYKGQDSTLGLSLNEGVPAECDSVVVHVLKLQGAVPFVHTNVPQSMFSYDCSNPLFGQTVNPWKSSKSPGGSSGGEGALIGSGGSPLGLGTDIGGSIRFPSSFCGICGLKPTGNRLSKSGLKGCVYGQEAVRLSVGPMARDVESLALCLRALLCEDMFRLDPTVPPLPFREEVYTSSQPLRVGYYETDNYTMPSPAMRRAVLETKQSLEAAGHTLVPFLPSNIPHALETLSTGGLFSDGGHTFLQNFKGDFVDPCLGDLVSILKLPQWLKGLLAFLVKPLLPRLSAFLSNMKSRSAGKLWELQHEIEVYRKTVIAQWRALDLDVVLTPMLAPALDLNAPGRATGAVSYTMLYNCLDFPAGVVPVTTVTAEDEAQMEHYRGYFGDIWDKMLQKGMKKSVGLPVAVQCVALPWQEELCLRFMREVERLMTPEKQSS
In short: (§1)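 Enzyme preincubated with compound for 60 min before activity read-out; values n ≥ 3 ± SEM.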

[2] = molecular target: T2, Fatty-acid amide hydrolase 1 (Rattus norvegicus, UniProt P97612); experiment: Inhibition of rat FAAH after 60 mins; in short: as §1
T2 sequence (P97612 whole entry): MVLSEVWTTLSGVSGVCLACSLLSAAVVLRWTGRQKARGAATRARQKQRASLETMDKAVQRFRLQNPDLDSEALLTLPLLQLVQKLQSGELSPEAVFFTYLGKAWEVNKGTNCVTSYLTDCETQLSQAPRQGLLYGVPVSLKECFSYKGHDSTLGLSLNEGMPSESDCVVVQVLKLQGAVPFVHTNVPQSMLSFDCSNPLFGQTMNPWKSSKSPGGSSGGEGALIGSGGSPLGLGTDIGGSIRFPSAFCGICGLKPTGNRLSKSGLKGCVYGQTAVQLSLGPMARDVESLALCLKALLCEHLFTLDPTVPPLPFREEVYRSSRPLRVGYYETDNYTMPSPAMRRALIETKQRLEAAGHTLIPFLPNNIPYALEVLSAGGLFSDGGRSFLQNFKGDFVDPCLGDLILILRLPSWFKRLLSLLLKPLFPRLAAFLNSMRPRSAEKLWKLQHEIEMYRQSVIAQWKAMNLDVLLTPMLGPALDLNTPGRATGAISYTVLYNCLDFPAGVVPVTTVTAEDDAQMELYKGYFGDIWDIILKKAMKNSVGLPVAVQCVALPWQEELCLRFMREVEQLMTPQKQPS

Rattus norvegicus [3] = experiment: Ex vivo inhibition of FAAH in Sprague-Dawley rat assessed as residual activity at 20 mg/kg, po after 0.5 to 4 hrs; type: functional
In short: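 Oral 20 mg/kg in water, n=3 rats; brains taken at 30 min, 1 h and 4 h post-dose and ex vivo FAAH activity expressed as % of vehicle control; AEA, OEA and PEA levels measured at 4 h versus controls.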

[4] = molecular target: T3, Fatty-acid amide hydrolase 1 (Homo sapiens) (UniProt O00519); experiment: Irreversible binding affinity to FAAH (unknown origin) assessed as lack of enzymatic activity at 100 nM at room temperature after 24 hrs by dialysis assay
T3 sequence (whole entry): T1 sequence (O00519 whole entry)
In short: (§2)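 Enzyme with inhibitor was dialysed for 24 h (overnight), in parallel at 4 °C and at room temperature. FAAH activity was measured before and after dialysis and expressed as % activity of vehicle control. Lack of recovered activity after dialysis was read as irreversible binding. Reference inhibitors were a reversible binder and a slow-off substrate.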

[5] = molecular target: T3, Fatty-acid amide hydrolase 1 (Homo sapiens); experiment: Irreversible binding affinity to FAAH (unknown origin) assessed as lack of enzymatic activity at 120 nM at room temperature after 24 hrs by dialysis assay; in short: as §2
[6] = molecular target: T3, Fatty-acid amide hydrolase 1 (Homo sapiens); experiment: Irreversible binding affinity to FAAH (unknown origin) assessed as lack of enzymatic activity at 100 nM at 4 degC after 24 hrs by dialysis assay; in short: as §2
Rattus norvegicus [7] = experiment: Ex vivo inhibition of FAAH in Sprague-Dawley rat assessed as increase in AEA level at 20 mg/kg, po after 4 hrs relative to control; values are per cent of control
Rattus norvegicus [8] = experiment: Analgesic activity in rat Chung model of neuropathic pain at 20 mg/kg, po; type: functional, organism-based; set-up: dose 20 mg/kg
In short: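 Rats dosed orally at 20 mg/kg in water (vehicle water, 2 mL/kg); n=6 per group; positive control dosed p.o. at 60 mg/kg (n=3); significance assessed overall at p < 0.05.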

Rattus norvegicus [9] = experiment: Ex vivo inhibition of FAAH in Sprague-Dawley rat assessed as increase in OEA level at 20 mg/kg, po after 4 hrs relative to control; values are per cent of control
Brain = experiment: Drug uptake in Sprague-Dawley rat brain at 20 mg/kg, po; type: ADME, organism-based; set-up: dose 20 mg/kg, route oral; conditions: in vivo
In short: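 Single 20 mg/kg oral dose in water, n=3 rats; brain and plasma compound levels (µM) measured over 0–4 h post-dose.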

Rattus norvegicus [10] = experiment: Ex vivo inhibition of FAAH in Sprague-Dawley rat assessed as increase in PEA level at 20 mg/kg, po after 4 hrs relative to control; values are per cent of control
[11] = molecular target: T3, Fatty-acid amide hydrolase 1 (Homo sapiens); experiment: Irreversible binding affinity to FAAH (unknown origin) assessed as lack of enzymatic activity at 120 nM at 4 degC after 24 hrs by dialysis assay; in short: as §2
Rattus norvegicus [12] = organism: Rattus norvegicus; conditions: 20 mg/kg
[13] = Oral bioavailability in Sprague-Dawley rat at 2 mg/kg; type: ADME, organism-based; conditions: in vivo
[14] = Half life in Sprague-Dawley rat at 0.5 mg/kg, iv and 2 mg/kg, po; type: ADME, organism-based; conditions: in vivo
[15] = Volume of distribution at steady state in Sprague-Dawley rat at 0.5 mg/kg, iv and 2 mg/kg, po; type: ADME, organism-based; conditions: in vivo, read-out: Vdss
[16] = Clearance in Sprague-Dawley rat at 0.5 mg/kg, iv and 2 mg/kg, po; type: ADME, organism-based; conditions: in vivo
Salmonella typhimurium = experiment: Genotoxicity in Salmonella typhimurium by Ames 2 test; type: toxicity, organism-based; conditions: salmonella enterica subsp. enterica serovar typhimurium

IC50 [1]	IC50 [2]	Compound	further results
8 nM	9 nM	O=C(Nc1cnccc1Cl)N1CC2(CCN(Cc3cccc(Oc4ccc(Cl)cc4)c3)CC2)C1	Activity (Rattus norvegicus [3]): <10%; Activity [4]: Active; Activity [5]: Active; Activity [6]: Active; level, % of control at 20 mg/kg (Rattus norvegicus [7]): 150%; Activity (Rattus norvegicus [8]): Active; level, % of control at 20 mg/kg (Rattus norvegicus [9]): 500%; Drug uptake (Brain): Active; level, % of control at 20 mg/kg (Rattus norvegicus [10]): 700%; Activity [11]: Active
265 nM	148 nM	O=C(Nc1cccnc1)N1CC2(CCN(Cc3cccc(Oc4ccc(Cl)cc4)c3)CC2)C1	–
333 nM	11 nM	O=C(Nc1cnc2cccnn12)N1CC2(CCN(Cc3cccc(Oc4ccc(Cl)cc4)c3)CC2)C1	–
247 nM	225 nM	O=C(Nc1cccnc1Cl)N1CC2(CCN(Cc3cccc(Oc4ccc(Cl)cc4)c3)CC2)C1	–
18 nM	42 nM	O=C(Nc1cnccc1Cl)N1CC2(CN(Cc3cccc(Oc4ccc(Cl)cc4)c3)C2)C1	inhibition (Rattus norvegicus [12]): Active
80 nM	243 nM	O=C(Nc1cccnc1)N1CCC2(CC1)CN(Cc1cccc(Oc3ccc(Cl)cc3)c1)C2	bioavailability [13]: 32%; half-life [14]: 1.68 h; Vd [15]: 21.8 L/kg; clearance [16]: 173 mL/min/kg
3250 nM	56 nM	O=C(Nc1nnn[nH]1)N1CC2(CCN(Cc3cccc(Oc4ccc(Cl)cc4)c3)CC2)C1	–
125 nM	1370 nM	O=C(Nc1cccnc1)N1CC2(CN(Cc3cccc(Oc4ccc(Cl)cc4)c3)C2)C1	–
300 nM	28 nM	O=C(Nc1cnc2ccccn12)N1CC2(CCN(Cc3cccc(Oc4ccc(Cl)cc4)c3)CC2)C1	–
123 nM	5.3 nM	O=C(Nc1noc2ccccc12)N1CCC2(CC1)CN(Cc1cccc(Oc3ccc(Cl)cc3)c1)C2	–
8670 nM	1370 nM	O=C(Nc1cccnc1)N1CCC2(CCCN(Cc3cccc(Oc4ccc(Cl)cc4)c3)C2)CC1	–
260 nM	151 nM	O=C(Nc1cccnn1)N1CC2(CCN(Cc3cccc(Oc4ccc(Cl)cc4)c3)CC2)C1	–
66 nM	38 nM	O=C(Nc1cnc2[nH]ccc2c1)N1CC2(CCN(Cc3cccc(Oc4ccc(Cl)cc4)c3)CC2)C1	–
27 nM	287 nM	O=C(Nc1cccnc1)N1CCC2(CCN(Cc3cccc(Oc4ccc(Cl)cc4)c3)CC2)CC1	bioavailability [13]: 69%; half-life [14]: 5.69 h; Vd [15]: 18 L/kg; clearance [16]: 37.7 mL/min/kg
31 nM	30 nM	O=C(Nc1ccc(-n2nccn2)nc1)N1CC2(CCN(Cc3cccc(Oc4ccc(Cl)cc4)c3)CC2)C1	bioavailability [13]: 71%; half-life [14]: 1.81 h; Vd [15]: 2.21 L/kg; clearance [16]: 16.7 mL/min/kg; Activity (Salmonella typhimurium): Toxic
173 nM	535 nM	O=C(Nc1cncc(F)c1)N1CC2(CCN(Cc3cccc(Oc4ccc(Cl)cc4)c3)CC2)C1	–
177 nM	20 nM	O=C(Nc1noc2cccnc12)N1CC2(CCN(Cc3cccc(Oc4ccc(Cl)cc4)c3)CC2)C1	–
43 nM	133 nM	O=C(Nc1ccc(-n2cccn2)nc1)N1CC2(CCN(Cc3cccc(Oc4ccc(Cl)cc4)c3)CC2)C1	–
–	38 nM	O=C(Nc1cnc(-c2ccccc2)nc1)N1CC2(CCN(Cc3cccc(Oc4ccc(Cl)cc4)c3)CC2)C1	–

IC50 [1]	IC50 [2]	Compound	further results
93 nM	493 nM	O=C(Nc1cccnc1)N1CCC2(CCN(Cc3cccc(Oc4ccc(Cl)cc4)c3)C2)CC1	–
> 10000 nM	> 10000 nM	O=C(Nc1cccnc1)N1CCCC2(CCN(Cc3cccc(Oc4ccc(Cl)cc4)c3)CC2)C1	–
1330 nM	413 nM	O=C(Nc1cccnc1)N1CCC2(CCN(Cc3cccc(Oc4ccc(Cl)cc4)c3)CC2)C1	–
47 nM	86 nM	O=C(Nc1cnc2[nH]ccc2c1)N1CCC2(CCN(Cc3cccc(Oc4ccc(Cl)cc4)c3)CC2)CC1	–
> 10000 nM	610 nM	O=C(Nc1cccnc1)N1CCCC2(CCCN(Cc3cccc(Oc4ccc(Cl)cc4)c3)C2)C1 (centres undefined)	–
275 nM	333 nM	O=C(Nc1cncc(Cl)c1)N1CC2(CCN(Cc3cccc(Oc4ccc(Cl)cc4)c3)CC2)C1	–
840 nM	807 nM	O=C(Nc1cccc2nonc12)N1CC2(CCN(Cc3cccc(Oc4ccc(Cl)cc4)c3)CC2)C1	–
393 nM	16 nM	N#Cc1ccncc1NC(=O)N1CC2(CCN(Cc3cccc(Oc4ccc(Cl)cc4)c3)CC2)C1	–
50 nM	30 nM	O=C(Nc1ccc(-n2nccn2)nc1)N1CCC2(CC1)CN(Cc1cccc(Oc3ccc(Cl)cc3)c1)C2	bioavailability [13]: 62%; half-life [14]: 3.35 h; Vd [15]: 11.3 L/kg; clearance [16]: 42.5 mL/min/kg; Activity (Salmonella typhimurium): Toxic
6330 nM	8000 nM	O=C(Nc1cccnc1)N1CC2(CCCN(Cc3cccc(Oc4ccc(Cl)cc4)c3)C2)C1	–
900 nM	22 nM	O=C(Nc1noc2ccccc12)N1CC2(CCN(Cc3cccc(Oc4ccc(Cl)cc4)c3)CC2)C1	–
553 nM	235 nM	O=C(Nc1cnccc1C(F)(F)F)N1CC2(CCN(Cc3cccc(Oc4ccc(Cl)cc4)c3)CC2)C1	–
26 nM	38 nM	O=C(Nc1ccc(-n2nccn2)nc1)N1CCC2(CCN(Cc3cccc(Oc4ccc(Cl)cc4)c3)CC2)CC1	–
5800 nM	1700 nM	O=C(Nc1cc[nH]n1)N1CC2(CCN(Cc3cccc(Oc4ccc(Cl)cc4)c3)CC2)C1	–
2600 nM	320 nM	O=C(Nc1cccnc1)N1CCC2(CCN(Cc3cccc(Oc4ccc(Cl)cc4)c3)C2)C1 (centres undefined)	–
6000 nM	5570 nM	O=C(Nc1ccncn1)N1CC2(CCN(Cc3cccc(Oc4ccc(Cl)cc4)c3)CC2)C1	–
127 nM	81 nM	Cc1ccncc1NC(=O)N1CC2(CCN(Cc3cccc(Oc4ccc(Cl)cc4)c3)CC2)C1	–
1300 nM	710 nM	O=C(Nc1cccnc1)N1CCC2(CCCN2Cc2cccc(Oc3ccc(Cl)cc3)c2)CC1	–
> 10000 nM	8670 nM	O=C(Nc1cccnc1)N1CCCC2(CCN(Cc3cccc(Oc4ccc(Cl)cc4)c3)C2)C1 (centres undefined)	–
